Experimental data reported in ChEMBL document CHEMBL4130598, “Discovery of New Sulfonamide Carbonic Anhydrase IX Inhibitors Incorporating Nitrogenous Bases” (ACS Med Chem Lett, 2017).
The source made the active and inactive calls. The rule behind the calls is not given here.

Assays:
Carbonic anhydrase 9 = Carbonic anhydrase 9 (Homo sapiens, UniProt Q16790); experiment: Inhibition of human carbonic anhydrase 9 incubated for 15 mins by stopped flow CO2 hydrase assay
HT-29 [1] = experiment: Cytotoxicity in human HT-29 cells assessed as cell mortality at 30 to 300 uM incubated for 16 hrs under normoxic conditions by MTT assay; format: functional
HT-29 [2] = experiment: Cytotoxicity in human HT-29 cells assessed as reduction in cell viability at 30 to 300 uM incubated for 16 hrs under hypoxic conditions by MTT assay
HT-29 [3] = experiment: Cytotoxicity in human HT-29 cells assessed as reduction in cell viability at 30 to 300 uM incubated for 48 hrs under hypoxic conditions by MTT assay; format: functional
Outline: (§1)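 HT-29 human colon cancer cells seeded at 1 × 10^4 per well and exposed to 30−300 μM for 16 or 48 h, under normoxia (20% O2) or hypoxia (0.1% O2). Viability is given relative to untreated control set at 100%, as mean ± SEM of three experiments, with significance tested against 0 μM.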

HT-29 [4] = experiment: Cytotoxicity in human HT-29 cells assessed as reduction in cell viability at 30 to 300 uM incubated for 16 hrs under normoxic conditions by MTT assay; format: functional, cell-based; outline: as §1
Carbonic anhydrase 1 = Carbonic anhydrase 1 (Homo sapiens, UniProt P00915); experiment: Inhibition of human carbonic anhydrase 1 incubated for 15 mins by stopped flow CO2 hydrase assay
Chain of Carbonic anhydrase 1 (P00915 whole entry): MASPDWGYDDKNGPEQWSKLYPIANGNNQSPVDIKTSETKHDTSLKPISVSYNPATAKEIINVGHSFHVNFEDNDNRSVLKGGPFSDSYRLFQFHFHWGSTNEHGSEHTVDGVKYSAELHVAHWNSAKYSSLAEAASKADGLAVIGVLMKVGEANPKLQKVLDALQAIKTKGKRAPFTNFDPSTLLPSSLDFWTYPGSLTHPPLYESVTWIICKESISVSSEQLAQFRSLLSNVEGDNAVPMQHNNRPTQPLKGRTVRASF

SMILES	Ki (Carbonic anhydrase 9)	further results
CN(C)/C=N/c1ncnc2c1ncn2CC(=O)Nc1ccc(S(N)(=O)=O)cc1	40 nM	–
Nc1ncnc2c1ncn2CCOc1ccc(S(N)(=O)=O)cc1	29.9 nM	Activity (HT-29 [1]): 10 - 15%; Activity (HT-29 [2]): inactive; Activity (HT-29 [3]): 25 - 30%; Activity (HT-29 [4]): Active
NS(=O)(=O)c1cccc(NC(=O)Cn2ccc(=O)[nH]c2=O)c1	3120 nM	–
NS(=O)(=O)c1cccc(-n2cc(Cn3ccc(=O)[nH]c3=O)nn2)c1	460 nM	–
NS(=O)(=O)c1ccc(CNC(=O)Cn2ccc(=O)[nH]c2=O)cc1	405 nM	–
NS(=O)(=O)c1ccc(CCNC(=O)Cn2ccc(=O)[nH]c2=O)cc1	46 nM	–
CN(C)/C=N/c1ncnc2c1ncn2CC(=O)NCc1ccc(S(N)(=O)=O)cc1	166 nM	–
Nc1ncnc2c1ncn2CC(=O)Nc1ccc(S(N)(=O)=O)cc1	16.9 nM	Activity (HT-29 [1]): 10 - 15%; Activity (HT-29 [2]): Active; Activity (HT-29 [3]): 25 - 30%; Activity (HT-29 [4]): Active
CN(C)/C=N/c1ncnc2c1ncn2CC(=O)NCCc1ccc(S(N)(=O)=O)cc1	113 nM	–
Nc1ncnc2c1ncn2Cc1cn(-c2ccc(S(N)(=O)=O)cc2)nn1	1.9 nM	–
Nc1ncnc2c1ncn2Cc1cn(-c2cccc(S(N)(=O)=O)c2)nn1	1310 nM	Ki (Carbonic anhydrase 1): > 10 µM
NS(=O)(=O)c1ccc(NC(=O)Cn2ccc(=O)[nH]c2=O)cc1	25.7 nM	Activity (HT-29 [2]): inactive; Activity (HT-29 [3]): 25 - 30%; Activity (HT-29 [4]): Active
NS(=O)(=O)c1ccc(-n2cc(Cn3ccc(=O)[nH]c3=O)nn2)cc1	4.8 nM	–
Nc1ncnc2c1ncn2CC(=O)NCc1ccc(S(N)(=O)=O)cc1	45.2 nM	–
NS(=O)(=O)c1ccc(O)c(NC(=O)Cn2ccc(=O)[nH]c2=O)c1	439 nM	–
Nc1ncnc2c1ncn2CC(=O)NCCc1ccc(S(N)(=O)=O)cc1	11.4 nM	Activity (HT-29 [1]): 10 - 15%; Activity (HT-29 [2]): inactive
Nc1ncnc2c1ncn2CC(=O)Nc1cccc(S(N)(=O)=O)c1	428 nM	Ki (Carbonic anhydrase 1): > 10 µM
CN(C)/C=N/c1ncnc2c1ncn2CC(=O)Nc1cccc(S(N)(=O)=O)c1	2810 nM	Ki (Carbonic anhydrase 1): > 10 µM
